Test results taken from ChEMBL document CHEMBL5150048, “Synthesis and Evaluation of Polymyxins Bearing Reductively Labile Disulfide-Linked Lipids” (J Med Chem, 2022).
Starred links: 1 amine or outer side, 2 acyl side, 3 side chain; linkers in the order of their positions; H or OH if unused. Positions of bridges follow the written chain, without caps; N, C: chain ends. Non-standard residues stand in square brackets, D forms with d. Residues, ends and D or L forms follow the SMILES beside them. *: point of attachment. X2 = CC(C)CCCCC[C@@H](N[*:1])C(=O)[*:2]; S(2-cyclohexylethyl) = C1CCC(CCS*)CC1; S(3-Cl-benzyl) = Clc1cccc(CS*)c1; X3 = c1ccc(Oc2ccc(CS*)cc2)cc1; X5 = c1ccc(-c2ccc(CS*)cc2)cc1; S(3-Methylbutyl) = CC(C)CCS*; X6 = c1ccc(-c2ccc(S*)cc2)cc1; Dab = NCC[C@H](N)C(=O)O; X1 = CC(C)CCCCS*; X4 = CCCCCCS*

Tests used:
Erythrocyte = assay: Hemolytic activity in sheep erythrocytes at 128 ug/ml incubated for 1 hr by absorbance based analysis; assay type: toxicity, cell-based, Ovis aries; conditions: dose 128 µg/ml
How it was run: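 Defibrinated sheep red cells were washed four times in PBS with 0.002% Tween20 and adjusted to A415 2.5–3.0. They were mixed 1:1 by volume with compound serial dilutions (128–4 μg/mL, before mixing) and shaken 1 h at 37 °C. After centrifugation, supernatant was diluted in PBS and read at 415 nm. Values were background-corrected and given as % of 0.1% Triton X-100 lysis, from triplicates.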

Acinetobacter baumannii = assay: Antibacterial activity against Acinetobacter baumannii ATCC 19606 assessed as inhibition of bacterial growth by CLSI based broth microdilution method; assay type: functional
How it was run: (§1)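 Broth microdilution per CLSI. Colonies from overnight blood agar at 37 °C were grown in TSB to OD600 0.5. Compounds (6.4 mg/mL DMSO stock) were diluted serially in CAMHB (12.5 μg/mL Mg2+, 20 μg/mL Ca2+) in polypropylene plates and inoculated to a final 10^6 CFU/mL, then incubated at 37 °C under gas-permeable membrane. MIC is the lowest concentration without visible growth, from at least duplicate experiments.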

[1] = Stability of the compound in PBS assessed as compound remaining at 1 mg/ml incubated for 24 hrs in presence of 5 uM glutathione by RP-HPLC analysis; assay type: physicochemical; conditions: PBS with 5 uM glutathione, read-out: Stability
How it was run: (§2)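 Compound (1 mg/mL stock) was mixed 1:9 by volume with PBS glutathione stock: 5.5 μM for the low-glutathione line (7), 5.5 mM for the high-glutathione line (8). Vials were N2-flushed and held in the HPLC autosampler at RT. Samples at 0, 1, 2, 3, 4, 8, 10 and 24 h were analysed by RP-HPLC, UV 214 nm, and quantified against an external calibration curve in PBS run in duplicate.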

[2] = Stability of the compound in PBS assessed as drug degradation at 1 mg/ml incubated for 24 hrs in presence of 5 mM glutathione by RP-HPLC analysis; assay type: physicochemical; conditions: buffer; how it was run: as §2
[3] = Cytotoxicity against human differentiated conditionally immortalized RPTEC cells assessed as reduction in cell viability incubated for 24 hrs by PrestoBlue reagent based assay; assay type: toxicity; conditions: read-out: TC50
How it was run: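 ciPTEC (OAT-1) cells were seeded at 2.0 × 10^5 cells/mL in DMEM/F-12 with 10% FCS, insulin, transferrin, selenium, hydrocortisone, EGF and tri-iodothyronine. They were differentiated 24 h at 33 °C then 6 days at 37 °C, 5% CO2. Compounds serially diluted in serum-free medium were applied for 24 h at 37 °C, then 10% PrestoBlue in HBSS was added. Fluorescence (ex 530/em 590 nm) was background-corrected and normalized to untreated cells. TC50 came from nonlinear regression with bottom fixed at 0.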

Klebsiella pneumoniae = assay: Antibacterial activity against Klebsiella pneumoniae ATCC 13883 assessed as inhibition of bacterial growth by CLSI based broth microdilution method; assay type: functional; how it was run: as §1
Escherichia coli = assay: Antibacterial activity against Escherichia coli ATCC 25922 assessed as inhibition of bacterial growth by CLSI based broth microdilution method; assay type: functional; how it was run: as §1
Pseudomonas aeruginosa = assay: Antibacterial activity against Pseudomonas aeruginosa ATCC 27853 assessed as inhibition of bacterial growth by CLSI based broth microdilution method; assay type: functional; how it was run: as §1
[4] = Toxicity index, ratio of test compound TC50 to polymyxin B TC50 for cytotoxicity against human differentiated conditionally immortalized RPTEC cells incubated for 24 hrs by PrestoBlue reagent based assay; assay type: cell-based

## POLYMYXIN B [listing 1 of 2 here]
Erythrocyte
  Activity: Non-Toxic

## CC(C)CCSSC[C@H](N)C(=O)N[C@H](C(=O)N[C@@H](CCN)C(=O)N[C@H]1CCNC(=O)[C@H]([C@@H](C)O)NC(=O)[C@H](CCN)NC(=O)[C@H](CCN)NC(=O)[C@H](CC(C)C)NC(=O)[C@@H](Cc2ccccc2)NC(=O)[C@H](CCN)NC1=O)[C@@H](C)O (H-C(S(3-Methylbutyl))T[Dab][Dab][Dab][dF]L[Dab][Dab]T; lactam 4-C)
Acinetobacter baumannii
  MIC: > 32 µg/mL

## CC(C)C[C@@H]1NC(=O)[C@@H](Cc2ccccc2)NC(=O)[C@H](CCN)NC(=O)[C@@H](NC(=O)[C@H](CCN)NC(=O)[C@@H](NC(=O)[C@H](N)CSSCc2cccc(Cl)c2)[C@@H](C)O)CCNC(=O)[C@H]([C@@H](C)O)NC(=O)[C@H](CCN)NC(=O)[C@H](CCN)NC1=O (H-[dC](S(3-Cl-benzyl))T[Dab][Dab][Dab][dF]L[Dab][Dab]T; lactam 4-C)
Erythrocyte
  Activity: Non-Toxic

## CC(C)C[C@@H]1NC(=O)[C@@H](Cc2ccccc2)NC(=O)[C@H](CCN)NC(=O)[C@@H](NC(=O)[C@H](CCN)NC(=O)[C@@H](NC(=O)[C@H](N)CSSCCC2CCCCC2)[C@@H](C)O)CCNC(=O)[C@H]([C@@H](C)O)NC(=O)[C@H](CCN)NC(=O)[C@H](CCN)NC1=O (H-[dC](S(2-cyclohexylethyl))T[Dab][Dab][Dab][dF]L[Dab][Dab]T; lactam 4-C)
Erythrocyte
  Activity: Non-Toxic

## CC(C)C[C@@H]1NC(=O)[C@@H](Cc2ccccc2)NC(=O)[C@H](CCN)NC(=O)[C@@H](NC(=O)[C@H](CCN)NC(=O)[C@@H](NC(=O)[C@@H](CSSCCC2CCCCC2)NC(=O)CN)[C@@H](C)O)CCNC(=O)[C@H]([C@@H](C)O)NC(=O)[C@H](CCN)NC(=O)[C@H](CCN)NC1=O (H-G[dC](S(2-cyclohexylethyl))T[Dab][Dab][Dab][dF]L[Dab][Dab]T; lactam 5-C)
Erythrocyte
  Activity: Non-Toxic

## CC(C)C[C@@H]1NC(=O)[C@@H](Cc2ccccc2)NC(=O)[C@H](CCN)NC(=O)[C@@H](NC(=O)[C@H](CCN)NC(=O)[C@@H](NC(=O)[C@H](N)CSSCc2ccc(Oc3ccccc3)cc2)[C@@H](C)O)CCNC(=O)[C@H]([C@@H](C)O)NC(=O)[C@H](CCN)NC(=O)[C@H](CCN)NC1=O (H-[dC](X3)T[Dab][Dab][Dab][dF]L[Dab][Dab]T; lactam 4-C)
Erythrocyte
  Activity: Non-Toxic

## CC(C)C[C@@H]1NC(=O)[C@@H](Cc2ccccc2)NC(=O)[C@H](CCN)NC(=O)[C@@H](NC(=O)[C@H](CCN)NC(=O)[C@@H](NC(=O)[C@H](CSSCCC2CCCCC2)NC(=O)CN)[C@@H](C)O)CCNC(=O)[C@H]([C@@H](C)O)NC(=O)[C@H](CCN)NC(=O)[C@H](CCN)NC1=O (H-GC(S(2-cyclohexylethyl))T[Dab][Dab][Dab][dF]L[Dab][Dab]T; lactam 5-C)
[1]
  remaining at 24 h, 1 mg/ml: 70%
Erythrocyte
  Activity: Non-Toxic
[2]
  Stability: Unstable

## CC(C)CCCCSSC[C@@H](N)C(=O)N[C@H](C(=O)N[C@@H](CCN)C(=O)N[C@H]1CCNC(=O)[C@H]([C@@H](C)O)NC(=O)[C@H](CCN)NC(=O)[C@H](CCN)NC(=O)[C@H](CC(C)C)NC(=O)[C@@H](Cc2ccccc2)NC(=O)[C@H](CCN)NC1=O)[C@@H](C)O (H-[dC](X1)T[Dab][Dab][Dab][dF]L[Dab][Dab]T; lactam 4-C)
Erythrocyte
  Activity: Non-Toxic

## CC(C)CCCCC[C@@H](N)C(=O)N[C@H](C(=O)N[C@@H](CCN)C(=O)N[C@H]1CCNC(=O)[C@H]([C@@H](C)O)NC(=O)[C@H](CCN)NC(=O)[C@H](CCN)NC(=O)[C@H](CC(C)C)NC(=O)[C@@H](Cc2ccccc2)NC(=O)[C@H](CCN)NC1=O)[C@@H](C)O (H-[X2]T[Dab][Dab][Dab][dF]L[Dab][Dab]T; lactam 4-C)
Erythrocyte
  Activity: Non-Toxic
[3]
  CC50 at 24 h: 82 µM

## CC(C)C[C@@H]1NC(=O)[C@@H](Cc2ccccc2)NC(=O)[C@H](CCN)NC(=O)[C@@H](NC(=O)[C@H](CCN)NC(=O)[C@@H](NC(=O)[C@H](N)CSSCc2ccc(-c3ccccc3)cc2)[C@@H](C)O)CCNC(=O)[C@H]([C@@H](C)O)NC(=O)[C@H](CCN)NC(=O)[C@H](CCN)NC1=O (H-[dC](X5)T[Dab][Dab][Dab][dF]L[Dab][Dab]T; lactam 4-C)
Erythrocyte
  Activity: Non-Toxic

## CCCCCCSSC[C@H](N)C(=O)N[C@H](C(=O)N[C@@H](CCN)C(=O)N[C@H]1CCNC(=O)[C@H]([C@@H](C)O)NC(=O)[C@H](CCN)NC(=O)[C@H](CCN)NC(=O)[C@H](CC(C)C)NC(=O)[C@@H](Cc2ccccc2)NC(=O)[C@H](CCN)NC1=O)[C@@H](C)O (H-C(X4)T[Dab][Dab][Dab][dF]L[Dab][Dab]T; lactam 4-C)
Acinetobacter baumannii
  MIC: > 32 µg/mL

## CC(C)C[C@@H]1NC(=O)[C@@H](Cc2ccccc2)NC(=O)[C@H](CCN)NC(=O)[C@@H](NC(=O)[C@H](CCN)NC(=O)[C@@H](NC(=O)[C@H](CSSc2ccc(-c3ccccc3)cc2)NC(=O)CN)[C@@H](C)O)CCNC(=O)[C@H]([C@@H](C)O)NC(=O)[C@H](CCN)NC(=O)[C@H](CCN)NC1=O (H-GC(X6)T[Dab][Dab][Dab][dF]L[Dab][Dab]T; lactam 5-C)
Erythrocyte
  Activity: Non-Toxic

## CC(C)CCSSC[C@@H](N)C(=O)N[C@H](C(=O)N[C@@H](CCN)C(=O)N[C@H]1CCNC(=O)[C@H]([C@@H](C)O)NC(=O)[C@H](CCN)NC(=O)[C@H](CCN)NC(=O)[C@H](CC(C)C)NC(=O)[C@@H](Cc2ccccc2)NC(=O)[C@H](CCN)NC1=O)[C@@H](C)O (H-[dC](S(3-Methylbutyl))T[Dab][Dab][Dab][dF]L[Dab][Dab]T; lactam 4-C)
[1]
  remaining at 24 h, 1 mg/ml: 70%
Erythrocyte
  Activity: Non-Toxic
[2]
  Stability: Unstable
[3]
  CC50 at 24 h: 192 µM

## POLYMYXIN B [listing 2 of 2 here]
Klebsiella pneumoniae
  MIC: 0.25 µg/mL
Escherichia coli
  MIC: 1 µg/mL
Pseudomonas aeruginosa
  MIC: 1 µg/mL
Acinetobacter baumannii
  MIC: 0.25 µg/mL

## CC(C)C[C@@H]1NC(=O)[C@@H](Cc2ccccc2)NC(=O)[C@H](CCN)NC(=O)[C@@H](NC(=O)[C@H](CCN)NC(=O)[C@@H](N)[C@@H](C)O)CCNC(=O)[C@H]([C@@H](C)O)NC(=O)[C@H](CCN)NC(=O)[C@H](CCN)NC1=O [POLYMYXIN B NONAPEPTIDE] (H-T[Dab][Dab][Dab][dF]L[Dab][Dab]T; lactam 3-C)
Klebsiella pneumoniae
  MIC: > 32 µg/mL
Escherichia coli
  MIC: > 32 µg/mL
Pseudomonas aeruginosa
  MIC: > 32 µg/mL
Acinetobacter baumannii
  MIC: > 32 µg/mL
[4]
  selectivity ratio at 24 h: > 10

## CCCCCCSSC[C@@H](N)C(=O)N[C@H](C(=O)N[C@@H](CCN)C(=O)N[C@H]1CCNC(=O)[C@H]([C@@H](C)O)NC(=O)[C@H](CCN)NC(=O)[C@H](CCN)NC(=O)[C@H](CC(C)C)NC(=O)[C@@H](Cc2ccccc2)NC(=O)[C@H](CCN)NC1=O)[C@@H](C)O (H-[dC](X4)T[Dab][Dab][Dab][dF]L[Dab][Dab]T; lactam 4-C)
Erythrocyte
  Activity: Non-Toxic
